Reference: ChEMBL document CHEMBL2057112, “Enamino-oxindole HIV protease inhibitors” (Bioorg Med Chem Lett, 2012)

Test system: not listed separately
Assay: Inhibition of wild type Human immunodeficiency virus protease expressed in Escherichia coli using ArgGlu(EDANS)SerGlnAsnTyrProIleValGlnLys(DABCYL)Arg as substrate preincubated with compound for 0.5 to 1 min measured by fluorometric analysis at pH 6.5
Details: not given
In the case of `CCCCNC=C1C(=O)Nc2ccc(S(=O)(=O)N(CC(C)C)C[C@@H](O)[C@H](Cc3ccccc3)NC(=O)O[C@H]3CO[C@H]4OCC[C@H]43)cc21` (mixture of isomers), the Ki is reported as under 0.1 nM.
For `CC(C)CN(C[C@@H](O)[C@H](Cc1ccccc1)NC(=O)O[C@H]1CO[C@H]2OCC[C@H]21)S(=O)(=O)c1ccc2c(c1)C(=CNCc1ccccc1)C(=O)N2` (mixture of isomers), the Ki was under 0.1 nM.
Compound `CC(C)CN(C[C@@H](O)[C@H](Cc1ccccc1)NC(=O)O[C@H]1CO[C@H]2OCC[C@H]21)S(=O)(=O)c1ccc2c(c1)C(=CNCCC(C)(C)C)C(=O)N2` (mixture of isomers) has a Ki of under 0.1 nM.

Test system: not listed separately
Assay: Inhibition of Human immunodeficiency virus protease M9 mutant expressed in Escherichia coli using ArgGlu(EDANS)SerGlnAsnTyrProIleValGlnLys(DABCYL)Arg as substrate preincubated with compound for 0.5 to 1 min measured by fluorometric analysis at pH 6.5
Details: not given
Compound `CCCCNC=C1C(=O)Nc2ccc(S(=O)(=O)N(CC(C)C)C[C@@H](O)[C@H](Cc3ccccc3)NC(=O)O[C@H]3CO[C@H]4OCC[C@H]43)cc21` (mixture of isomers) has a Ki of under 0.3 nM.
Compound `CC(C)CN(C[C@@H](O)[C@H](Cc1ccccc1)NC(=O)O[C@H]1CO[C@H]2OCC[C@H]21)S(=O)(=O)c1ccc2c(c1)C(=CNCc1ccccc1)C(=O)N2` (mixture of isomers) has a Ki of under 0.3 nM.
`CC(C)CN(C[C@@H](O)[C@H](Cc1ccccc1)NC(=O)O[C@H]1CO[C@H]2OCC[C@H]21)S(=O)(=O)c1ccc2c(c1)C(=CNCCC(C)(C)C)C(=O)N2` (mixture of isomers) showed a Ki of under 0.3 nM.

Test system: not listed separately
Assay: Inhibition of Human immunodeficiency virus protease M10 mutant expressed in Escherichia coli using ArgGlu(EDANS)SerGlnAsnTyrProIleValGlnLys(DABCYL)Arg as substrate preincubated with compound for 0.5 to 1 min measured by fluorometric analysis at pH 6.5
Details: not given
Compound `CCCCNC=C1C(=O)Nc2ccc(S(=O)(=O)N(CC(C)C)C[C@@H](O)[C@H](Cc3ccccc3)NC(=O)O[C@H]3CO[C@H]4OCC[C@H]43)cc21` (mixture of isomers) has a Ki of under 1 nM.
In the case of `CC(C)CN(C[C@@H](O)[C@H](Cc1ccccc1)NC(=O)O[C@H]1CO[C@H]2OCC[C@H]21)S(=O)(=O)c1ccc2c(c1)C(=CNCc1ccccc1)C(=O)N2` (mixture of isomers), the Ki is reported as under 1 nM.
`CC(C)CN(C[C@@H](O)[C@H](Cc1ccccc1)NC(=O)O[C@H]1CO[C@H]2OCC[C@H]21)S(=O)(=O)c1ccc2c(c1)C(=CNCCC(C)(C)C)C(=O)N2` (mixture of isomers) gave a Ki of under 1 nM.

Test system: Human immunodeficiency virus 1
Assay: Antiviral activity against Human immunodeficiency virus 1 HXB2 expressing wild type protease infected in human MT4 cells after 5 days by MTT assay
Format: functional, organism-based
Details: Human immunodeficiency virus 1, HXB2, MT4, 120 h
`CCCCNC=C1C(=O)Nc2ccc(S(=O)(=O)N(CC(C)C)C[C@@H](O)[C@H](Cc3ccccc3)NC(=O)O[C@H]3CO[C@H]4OCC[C@H]43)cc21` (mixture of isomers) showed an IC50 of 13 nM.
Work on `CC(C)CN(C[C@@H](O)[C@H](Cc1ccccc1)NC(=O)O[C@H]1CO[C@H]2OCC[C@H]21)S(=O)(=O)c1ccc2c(c1)C(=CNCc1ccccc1)C(=O)N2` (mixture of isomers) yielded an IC50 of 14 nM.
`CC(C)CN(C[C@@H](O)[C@H](Cc1ccccc1)NC(=O)O[C@H]1CO[C@H]2OCC[C@H]21)S(=O)(=O)c1ccc2c(c1)C(=CNCCC(C)(C)C)C(=O)N2` (mixture of isomers) gave an IC50 of 11 nM.

Test system: Human immunodeficiency virus 1
Assay: Antiviral activity against Human immunodeficiency virus 1 HXB2 expressing protease M8 mutant infected in human MT4 cells after 5 days by MTT assay
Format: functional, organism-based
Details: Human immunodeficiency virus 1, HXB2, MT4, 120 h
`CCCCNC=C1C(=O)Nc2ccc(S(=O)(=O)N(CC(C)C)C[C@@H](O)[C@H](Cc3ccccc3)NC(=O)O[C@H]3CO[C@H]4OCC[C@H]43)cc21` (mixture of isomers) showed an IC50 of 25 nM.
In the case of `CC(C)CN(C[C@@H](O)[C@H](Cc1ccccc1)NC(=O)O[C@H]1CO[C@H]2OCC[C@H]21)S(=O)(=O)c1ccc2c(c1)C(=CNCc1ccccc1)C(=O)N2` (mixture of isomers), the IC50 is reported as 35 nM.
With `CC(C)CN(C[C@@H](O)[C@H](Cc1ccccc1)NC(=O)O[C@H]1CO[C@H]2OCC[C@H]21)S(=O)(=O)c1ccc2c(c1)C(=CNCCC(C)(C)C)C(=O)N2` (mixture of isomers) the IC50 was 23 nM.

Test system: Human immunodeficiency virus 1
Assay: Antiviral activity against Human immunodeficiency virus 1 HXB2 expressing protease M9 mutant infected in human MT4 cells after 5 days by MTT assay
Format: functional, organism-based
Details: Human immunodeficiency virus 1, HXB2, MT4, 120 h
Compound `CCCCNC=C1C(=O)Nc2ccc(S(=O)(=O)N(CC(C)C)C[C@@H](O)[C@H](Cc3ccccc3)NC(=O)O[C@H]3CO[C@H]4OCC[C@H]43)cc21` (mixture of isomers) has an IC50 of 11 nM.

Test system: Human immunodeficiency virus 1
Assay: Antiviral activity against Human immunodeficiency virus 1 HXB2 expressing protease M10 mutant infected in human MT4 cells after 5 days by MTT assay
Format: functional, organism-based
Details: Human immunodeficiency virus 1, HXB2, MT4, 120 h
Compound `CCCCNC=C1C(=O)Nc2ccc(S(=O)(=O)N(CC(C)C)C[C@@H](O)[C@H](Cc3ccccc3)NC(=O)O[C@H]3CO[C@H]4OCC[C@H]43)cc21` (mixture of isomers) has an IC50 of 40 nM.
`CC(C)CN(C[C@@H](O)[C@H](Cc1ccccc1)NC(=O)O[C@H]1CO[C@H]2OCC[C@H]21)S(=O)(=O)c1ccc2c(c1)C(=CNCc1ccccc1)C(=O)N2` (mixture of isomers) showed an IC50 of 30 nM.
For `CC(C)CN(C[C@@H](O)[C@H](Cc1ccccc1)NC(=O)O[C@H]1CO[C@H]2OCC[C@H]21)S(=O)(=O)c1ccc2c(c1)C(=CNCCC(C)(C)C)C(=O)N2` (mixture of isomers), the IC50 was 32 nM.

Test system: Human immunodeficiency virus 1
Assay: Antiviral activity against Human immunodeficiency virus 1 HXB2 expressing protease M3 mutant infected in human MT4 cells after 5 days by MTT assay
Format: functional, organism-based
Details: Human immunodeficiency virus 1, HXB2, MT4, 120 h
Procedure, shortened: (§1)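 MT-4 cells (AIDS Research and Reference Reagent Program) exposed to 50% tissue culture infective doses (TCID₅₀) of virus with various concentrations of test compound for 5 days. MTT solution then added and absorbance measured. Mutant strains carry 10–17 resistance mutations with phenotypic resistance to marketed PIs; all include I84V except M7. IC₅₀ reported.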
In the case of `CCCCNC=C1C(=O)Nc2ccc(S(=O)(=O)N(CC(C)C)C[C@@H](O)[C@H](Cc3ccccc3)NC(=O)O[C@H]3CO[C@H]4OCC[C@H]43)cc21` (mixture of isomers), the IC50 is reported as 15 nM.
`CC(C)CN(C[C@@H](O)[C@H](Cc1ccccc1)NC(=O)O[C@H]1CO[C@H]2OCC[C@H]21)S(=O)(=O)c1ccc2c(c1)C(=CNCc1ccccc1)C(=O)N2` (mixture of isomers) gave an IC50 of 13 nM.
With `CC(C)CN(C[C@@H](O)[C@H](Cc1ccccc1)NC(=O)O[C@H]1CO[C@H]2OCC[C@H]21)S(=O)(=O)c1ccc2c(c1)C(=CNCCC(C)(C)C)C(=O)N2` (mixture of isomers) the IC50 was 19 nM.

Test system: Human immunodeficiency virus 1
Assay: Antiviral activity against Human immunodeficiency virus 1 HXB2 expressing protease M4 mutant infected in human MT4 cells after 5 days by MTT assay
Format: functional, organism-based
Details: Human immunodeficiency virus 1, HXB2, MT4, 120 h
Procedure, shortened: as §1
With `CCCCNC=C1C(=O)Nc2ccc(S(=O)(=O)N(CC(C)C)C[C@@H](O)[C@H](Cc3ccccc3)NC(=O)O[C@H]3CO[C@H]4OCC[C@H]43)cc21` (mixture of isomers) the IC50 was 28 nM.
`CC(C)CN(C[C@@H](O)[C@H](Cc1ccccc1)NC(=O)O[C@H]1CO[C@H]2OCC[C@H]21)S(=O)(=O)c1ccc2c(c1)C(=CNCc1ccccc1)C(=O)N2` (mixture of isomers) showed an IC50 of 20 nM.
`CC(C)CN(C[C@@H](O)[C@H](Cc1ccccc1)NC(=O)O[C@H]1CO[C@H]2OCC[C@H]21)S(=O)(=O)c1ccc2c(c1)C(=CNCCC(C)(C)C)C(=O)N2` (mixture of isomers) showed an IC50 of 25 nM.

Test system: Human immunodeficiency virus 1
Assay: Antiviral activity against Human immunodeficiency virus 1 HXB2 expressing protease M5 mutant infected in human MT4 cells after 5 days by MTT assay
Format: functional, organism-based
Details: Human immunodeficiency virus 1, HXB2, MT4, 120 h
Procedure, shortened: as §1
For `CCCCNC=C1C(=O)Nc2ccc(S(=O)(=O)N(CC(C)C)C[C@@H](O)[C@H](Cc3ccccc3)NC(=O)O[C@H]3CO[C@H]4OCC[C@H]43)cc21` (mixture of isomers), the IC50 was 18 nM.
`CC(C)CN(C[C@@H](O)[C@H](Cc1ccccc1)NC(=O)O[C@H]1CO[C@H]2OCC[C@H]21)S(=O)(=O)c1ccc2c(c1)C(=CNCc1ccccc1)C(=O)N2` (mixture of isomers) showed an IC50 of 20 nM.
`CC(C)CN(C[C@@H](O)[C@H](Cc1ccccc1)NC(=O)O[C@H]1CO[C@H]2OCC[C@H]21)S(=O)(=O)c1ccc2c(c1)C(=CNCCC(C)(C)C)C(=O)N2` (mixture of isomers) showed an IC50 of 17 nM.

Test system: Human immunodeficiency virus 1
Assay: Antiviral activity against Human immunodeficiency virus 1 HXB2 expressing protease M6 mutant infected in human MT4 cells after 5 days by MTT assay
Format: functional, organism-based
Details: Human immunodeficiency virus 1, HXB2, MT4, 120 h
Procedure, shortened: as §1
Compound `CCCCNC=C1C(=O)Nc2ccc(S(=O)(=O)N(CC(C)C)C[C@@H](O)[C@H](Cc3ccccc3)NC(=O)O[C@H]3CO[C@H]4OCC[C@H]43)cc21` (mixture of isomers) has an IC50 of 32 nM.
Work on `CC(C)CN(C[C@@H](O)[C@H](Cc1ccccc1)NC(=O)O[C@H]1CO[C@H]2OCC[C@H]21)S(=O)(=O)c1ccc2c(c1)C(=CNCc1ccccc1)C(=O)N2` (mixture of isomers) yielded an IC50 of 18 nM.
With `CC(C)CN(C[C@@H](O)[C@H](Cc1ccccc1)NC(=O)O[C@H]1CO[C@H]2OCC[C@H]21)S(=O)(=O)c1ccc2c(c1)C(=CNCCC(C)(C)C)C(=O)N2` (mixture of isomers) the IC50 was 24 nM.

Test system: Human immunodeficiency virus 1
Assay: Antiviral activity against Human immunodeficiency virus 1 HXB2 expressing protease M7 mutant infected in human MT4 cells after 5 days by MTT assay
Format: functional, organism-based
Details: Human immunodeficiency virus 1, HXB2, MT4, 120 h
Procedure, shortened: as §1
In the case of `CCCCNC=C1C(=O)Nc2ccc(S(=O)(=O)N(CC(C)C)C[C@@H](O)[C@H](Cc3ccccc3)NC(=O)O[C@H]3CO[C@H]4OCC[C@H]43)cc21` (mixture of isomers), the IC50 is reported as 5 nM.
`CC(C)CN(C[C@@H](O)[C@H](Cc1ccccc1)NC(=O)O[C@H]1CO[C@H]2OCC[C@H]21)S(=O)(=O)c1ccc2c(c1)C(=CNCc1ccccc1)C(=O)N2` (mixture of isomers) showed an IC50 of 4.1 nM.
With `CC(C)CN(C[C@@H](O)[C@H](Cc1ccccc1)NC(=O)O[C@H]1CO[C@H]2OCC[C@H]21)S(=O)(=O)c1ccc2c(c1)C(=CNCCC(C)(C)C)C(=O)N2` (mixture of isomers) the IC50 was 3.2 nM.
